Test results published in ChEMBL document CHEMBL1148699, “Characterization of the intracellular mechanisms involved in the antiaggregant properties of cinnamtannin B-1 from bay wood in human platelets” (2007).
The source made the active and inactive calls. The calls are words filed in the database; no cut-off is given here.

Key:
[1] = tested on: Platelet; test: Effect on rate of thrombin-induced human platelet aggregation at 10 uM after 10 mins; type: functional
In short: (§1)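 Washed human platelets (aspirin 100 µM and apyrase in PRP) suspended in HBS pH 7.45 with 1 mM Ca2+. Preincubated 10 min with 10 µM agent or DMSO vehicle, then stimulated with 0.1 U/mL thrombin at 37 °C with stirring at 1200 rpm in an aggregometer. Lag time, % rate and % aggregation read from traces; mean ± SEM of four determinations.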

[2] = tested on: Platelet; test: Effect on thrombin-induced human platelet aggregation assessed as lag time at 10 uM after 10 mins; type: functional; in short: as §1
[3] = tested on: Platelet; test: Effect on thrombin-induced human platelet aggregation at 10 uM after 10 mins; type: functional; in short: as §1
[4] = tested on: Platelet; test: Effect on thrombin-induced human platelet aggregation at 0.1 uM; type: functional
In short: (§2)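 Washed human platelets (from aspirin- and apyrase-treated PRP) in HEPES-buffered saline, pH 7.45, with 1 mM Ca2+. Preincubated 30 min with 0.1-10 µM compound (10 mM DMSO stock) or vehicle. Stimulated with 0.1 U/mL thrombin or 10 µM ADP. Read in an aggregometer at 37 °C, stirred at 1200 rpm, as lag time, % rate and % aggregation. Mean ± SEM, six determinations.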

[5] = tested on: Platelet; test: Effect on thrombin-induced human platelet aggregation assessed as lag time at 0.1 uM; type: functional; in short: as §2
[6] = tested on: Platelet; test: Effect on rate of thrombin-induced human platelet aggregation at 0.1 uM; type: functional; in short: as §2
[7] = tested on: Platelet; test: Effect on thrombin-induced human platelet aggregation assessed as lag time in presence of catalase; type: functional
In short: (§3)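 Washed human platelets in HBS with 1 mM Ca2+. Treated with 10 µM compound for 30 min, plus either 300 U/mL catalase for 10 min or 100 µM colchicine for 2 h; controls received each agent alone or vehicle. Thrombin 0.1 U/mL at 37 °C, stirring at 1200 rpm. Lag time, % rate and % aggregation recorded; mean ± SEM, six determinations.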

[8] = tested on: Platelet; test: Effect on thrombin-induced human platelet aggregation in presence of colchicine; type: functional; in short: as §3
[9] = tested on: Platelet; test: Effect on thrombin-induced human platelet aggregation assessed as lag time at 1.0 uM; type: functional; in short: as §2
[10] = tested on: Platelet; test: Effect on rate of thrombin-induced human platelet aggregation at 10 uM; type: functional; in short: as §2
[11] = tested on: Platelet; test: Reduction of thrombin-induced phosphotyrosine content in human platelets at 10 uM after 30 mins
[12] = tested on: Platelet; test: Effect on thrombin-induced human platelet aggregation at 10 uM; type: functional; in short: as §2
[13] = tested on: Platelet; test: Effect on rate of thrombin-induced human platelet aggregation in presence of colchicine; type: functional; in short: as §3
[14] = tested on: Platelet; test: Effect on ADP-induced human platelet aggregation assessed as lag time at 10 uM; type: functional; in short: as §2
[15] = target: Tyrosine-protein kinase BTK (Homo sapiens) (UniProt Q06187); test: Effect on thrombin-induced Btk activation in presence of catalase
In short: (§4)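 Platelets in HBS with 1 mM Ca2+ held 30 min at 37 °C with 10 µM compound, alone or with 300 U/mL catalase (10 min). Samples taken 10 s before and 30 s after 0.1 U/mL thrombin, lysed in Laemmli buffer. Western blot for phospho-Btk Y223, reprobed for total Btk. Densitometry as % of resting control; mean ± SEM, four experiments.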

[16] = target: Tyrosine-protein kinase BTK (Homo sapiens) (UniProt Q06187); test: Effect on thrombin-induced Btk activation at 10 uM after 30 mins; in short: as §4
[17] = tested on: Platelet; test: Effect on thrombin-induced human platelet aggregation in presence of catalase; type: functional; in short: as §3
[18] = tested on: Platelet; test: Effect on rate of ADP-induced human platelet aggregation at 10 uM; type: functional; in short: as §2
[19] = tested on: Platelet; test: Effect on of ADP-induced human platelet aggregation at 10 uM; type: functional; in short: as §2
[20] = target: Proto-oncogene tyrosine-protein kinase Src (Homo sapiens) (UniProt P12931); test: Inhibition of thrombin-induced pp60src activation at 10 uM after 30 mins
In short: (§5)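 Platelets in HBS with 1 mM Ca2+ pretreated 30 min at 37 °C with 10 µM compound, alone or with 300 U/mL catalase (10 min). Sampled 10 s before and 60 s after 0.1 U/mL thrombin. SDS-PAGE and immunoblot with anti-phospho-c-Src Y416, reprobed for total pp60src. Densitometry as % of untreated resting cells; mean ± SEM, four experiments.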

[21] = tested on: Platelet; test: Effect on thrombin-induced human platelet aggregation assessed as lag time in presence of colchicine; type: functional; in short: as §3
[22] = tested on: Platelet; test: Effect on rate of thrombin-induced human platelet aggregation at 1.0 uM; type: functional; in short: as §2
[23] = tested on: Platelet; test: Effect on thrombin-induced calcium mobilization in human platelets; type: functional, cell-based
In short: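 Platelets loaded with 2 µM fura-2/AM for 45 min at 37 °C, 2 × 10^8 cells/mL, stirred at 37 °C. Exposed to 10 µM compound for 30 min. Ca2+-free medium with 100 µM EGTA, then 0.1 U/mL thrombin. Excitation 340/380 nm, emission 505 nm; ratio calibrated to [Ca2+]i. Peak rise above basal taken; n = 6.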

[24] = tested on: Platelet; test: Effect on thrombin-induced human platelet aggregation assessed as lag time at 10 uM; type: functional; in short: as §2
[25] = tested on: Platelet; test: Effect on thrombin-induced human platelet aggregation at 1.0 uM; type: functional; in short: as §2
[26] = tested on: Platelet; test: Effect on thrombin-induced microtubular reorganization at 10 uM after 30 mins; type: functional, Homo sapiens
In short: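 Platelets pretreated with 10 µM compound for 30 min at 37 °C, then 0.1 U/mL thrombin for 1 min in HBS at 2 × 10^7 cells/mL. Fixed in an equal volume of ice-cold 3% formaldehyde in PBS for 10 min, permeabilized with 0.025% NP40, stained 30 min with 1 µM Oregon Green 488 paclitaxel. Fluorescence at ex 488/em 522 nm; n = 6.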

[27] = tested on: Platelet; test: Effect on rate of thrombin-induced human platelet aggregation in presence of catalase; type: functional; in short: as §3
[28] = target: Proto-oncogene tyrosine-protein kinase Src (Homo sapiens) (UniProt P12931); test: Inhibition of thrombin-induced pp60src activation in presence of catalase; in short: as §5

Sequence of Tyrosine-protein kinase BTK (Homo sapiens) (Q06187 whole entry): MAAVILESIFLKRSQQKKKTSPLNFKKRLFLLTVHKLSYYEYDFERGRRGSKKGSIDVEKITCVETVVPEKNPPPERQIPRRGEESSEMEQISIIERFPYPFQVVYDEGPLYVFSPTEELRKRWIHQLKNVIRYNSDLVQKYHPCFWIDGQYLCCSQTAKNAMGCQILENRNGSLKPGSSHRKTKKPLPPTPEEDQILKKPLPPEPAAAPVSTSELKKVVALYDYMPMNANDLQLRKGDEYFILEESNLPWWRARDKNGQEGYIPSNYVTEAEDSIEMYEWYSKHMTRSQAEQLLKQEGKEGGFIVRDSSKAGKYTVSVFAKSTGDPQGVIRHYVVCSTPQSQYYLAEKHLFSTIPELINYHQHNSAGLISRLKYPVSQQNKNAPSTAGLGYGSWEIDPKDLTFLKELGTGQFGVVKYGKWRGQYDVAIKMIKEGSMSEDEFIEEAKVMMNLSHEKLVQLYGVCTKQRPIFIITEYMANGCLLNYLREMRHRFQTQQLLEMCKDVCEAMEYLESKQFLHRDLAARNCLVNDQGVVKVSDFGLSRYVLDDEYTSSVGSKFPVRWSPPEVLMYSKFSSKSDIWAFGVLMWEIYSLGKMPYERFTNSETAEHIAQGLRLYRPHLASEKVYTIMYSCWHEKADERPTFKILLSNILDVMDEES
Sequence of Proto-oncogene tyrosine-protein kinase Src (Homo sapiens) (P12931 2-536 limits assumed): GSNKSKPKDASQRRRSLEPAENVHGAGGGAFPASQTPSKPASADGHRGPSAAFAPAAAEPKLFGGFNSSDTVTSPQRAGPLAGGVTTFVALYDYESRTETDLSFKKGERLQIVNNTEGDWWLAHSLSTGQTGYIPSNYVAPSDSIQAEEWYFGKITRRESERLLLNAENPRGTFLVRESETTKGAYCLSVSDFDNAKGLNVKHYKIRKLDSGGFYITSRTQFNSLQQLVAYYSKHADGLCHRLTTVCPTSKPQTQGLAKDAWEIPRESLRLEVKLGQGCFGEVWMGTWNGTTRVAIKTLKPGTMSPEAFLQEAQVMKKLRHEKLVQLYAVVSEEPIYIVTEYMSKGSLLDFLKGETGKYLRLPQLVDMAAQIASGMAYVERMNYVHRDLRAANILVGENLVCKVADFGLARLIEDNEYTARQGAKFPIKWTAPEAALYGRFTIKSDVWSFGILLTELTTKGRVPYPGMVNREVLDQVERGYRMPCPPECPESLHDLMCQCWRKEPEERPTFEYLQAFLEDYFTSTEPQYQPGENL

What does the source list for `Cc1ccc(-c2nn(C(C)(C)C)c3ncnc(N)c23)cc1`?
Activity [1]: 59.7%; Time [2]: 26.5 s; Activity [3]: 67.1%

Which results are given for `COc1cc2c(c(OC)c1OC)-c1ccc(OC)c(=O)cc1[C@@H](NC(C)=O)CC2` [COLCHICINE]?
Activity [4]: 71.2%; Time [5]: 9.3 s; Activity [6]: 59%

For `C/C(O)=C(\C#N)C(=O)Nc1cc(Br)ccc1Br`, which Activity [1] is on record?
Its Activity is 66.3%.

And the Time [2]?
The Time was 24.3 s.

What about the Activity [3] of the same molecule?
The Activity was 68.7%.

How did the Activity [4] turn out when `Oc1cc(O)c2c(c1)O[C@@]1(c3ccc(O)c(O)c3)Oc3cc(O)c4c(c3[C@@H]2[C@H]1O)O[C@H](c1ccc(O)c(O)c1)[C@H](O)[C@H]4c1c(O)cc(O)c2c1O[C@H](c1ccc(O)c(O)c1)[C@H](O)C2` [CINNAMTANNIN B1] was run?
The Activity was 81.9%.

And the Time [7]?
Its Time is 9.1 s.

What about the Activity [8] of the same molecule?
The Activity was 74.6%.

What about the Time [9] of the same molecule?
Its Time is 9.8 s.

What about the Activity [10] of the same molecule?
Its Activity is 42.1%.

What about the Activity [11] of the same molecule?
The Activity was “Active”.

What about the Activity [12] of the same molecule?
Its Activity is 71.8%.

And the Activity [13]?
The Activity was 40.3%.

And the Time [14]?
The Time was 15.6 s.

What about the Activity [15] of the same molecule?
Its Activity is 90%.

What about the Time [5] of the same molecule?
Its Time is 9.2 s.

What about the Activity [16] of the same molecule?
The Activity was 50%.

And the Activity [17]?
The Activity was 77%.

What about the Activity [18] of the same molecule?
Its Activity is 9%.

And the Activity [19]?
The Activity was 9.5%.

And the Activity [20]?
Its Activity is “Active”.

And the Time [21]?
Its Time is 15 s.

What about the Activity [22] of the same molecule?
Its Activity is 43.7%.

And the Activity [23]?
The Activity was “inactive”.

What about the Time [24] of the same molecule?
Its Time is 10.6 s.

And the Activity [25]?
Its Activity is 80.6%.

And the Activity [26]?
Its Activity is 15%.

What about the Activity [6] of the same molecule?
Its Activity is 49%.

What about the Activity [27] of the same molecule?
The Activity was 48.1%.

What about the Activity [28] of the same molecule?
The Activity was “Active”.
